Key:
[1] = target: GABA-A receptor; anion channel (Bos taurus) (UniProt P10063+P08220+P20237+P08219+P10064+P22300); assay: Inhibition of specific [3H]flunitrazepam binding to Benzodiazepine receptor in bovine brain membranes at 34 uM; assay type: cell membranes
[2] = target: GABA-A receptor; anion channel; assay: Inhibitory concentration against [3H]flunitrazepam binding to Benzodiazepine receptor in bovine brain membranes; assay type: cell membranes
Outline: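 Membranes were made by homogenizing in ice-cold 0.32 M sucrose with protease inhibitors, spinning at 48000g, and osmotically shocking in 50 mM Tris-HCl. Membranes (0.4-0.5 mg protein, Lowry) were incubated with 1.0 nM [3H]flunitrazepam in 50 mM Tris-HCl at 0 °C for 90 min, then filtered and counted by scintillation. Nonspecific binding was defined with 10 μM diazepam. IC50 came from log-probit analysis of 4-6 concentrations, each in triplicate.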

Row | inhibition [1] | IC50 [2] | Compound
1 | 18% | – | COc1nc2ccccc2c2c1c(C)nn2-c1cccc(Cl)c1
2 | 97% | 9 µM | Cc1cccc(-n2nc(C)c3c(O)nc4ccccc4c32)c1
3 | 85% | 3.4 µM | Cc1nn(-c2ccccc2)c2c1c(=O)n(C)c1ccccc21
4 | 96% | 1 µM | Cc1nn(-c2cccc(Cl)c2)c2c1c(=O)n(C)c1ccccc21
5 | 41% | – | Cc1nn(-c2ccccc2)c2c1c(N1CCN(C)CC1)nc1ccccc12
6 | 70% | 22 µM | Cc1nn(-c2ccc(Cl)cc2)c2c1c(O)nc1ccccc12
7 | 63% | – | Cc1ccc(-n2nc(C)c3c(=O)n(C)c4ccccc4c32)cc1
8 | 78% | 2.7 µM | Cc1nn(-c2ccc(Cl)cc2)c2c1c(=O)n(C)c1ccccc21
9 | 65% | – | Cc1ccc(-n2nc(C)c3c(O)nc4ccccc4c32)cc1
10 | 21% | – | Cc1nn(-c2cccc(Cl)c2)c2c1c(Cl)nc1ccccc12
11 | 44% | – | Cc1cccc(-n2nc(C)c3c(N4CCN(C)CC4)nc4ccccc4c32)c1
12 | 49% | – | Cc1nn(-c2cccc(Cl)c2)c2c1c(N1CCN(C)CC1)nc1ccccc12
13 | 62% | – | Cc1nn(-c2ccccc2)c2c1c(O)nc1ccccc12
14 | 7% | – | Cc1cccc(-n2nc(C)c3c(N4CCOCC4)nc4ccccc4c32)c1
15 | 94% | 4.4 µM | Cc1nn(-c2cccc(Cl)c2)c2c1c(O)nc1ccccc12
16 | 95% | 0.26 µM | Cc1cccc(-n2nc(C)c3c(=O)n(C)c4ccccc4c32)c1
17 | 24% | – | Cc1nn(-c2cccc(Cl)c2)c2c1c(N1CCOCC1)nc1ccccc12
18 | 47% | – | Cc1[nH]nc2c1c(=O)[nH]c1ccccc12
19 | 8% | – | Cc1nn(-c2ccccc2)c2c1c(N1CCOCC1)nc1ccccc12
20 | 23% | – | Cc1nn(-c2ccc(Cl)cc2)c2c1c(N1CCN(C)CC1)nc1ccccc12
21 | 21% | – | Cc1cccc(-n2nc(C)c3c(Cl)nc4ccccc4c32)c1

— ChEMBL document CHEMBL1123403, “Pyrazolo[4,5-c]quinolines. 2. Synthesis and specific inhibition of benzodiazepine receptor binding” (J Med Chem, 1986)
